Results from ChEMBL document CHEMBL4513216, “Probing the Open Global Health Chemical Diversity Library for Multistage-Active Starting Points for Next-Generation Antimalarials” (ACS Infect Dis, 2020).

Experiment: Toxicity liver stage against HepG2, at 10uM
Format: cell-based
Set-up: test concentration 10 uM, cell line HepG2-A16-CD81EGFP
Conditions: human, HepG2-A16-CD81EGFP cells; read-out: INHIBITION
How it was run: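 Uninfected HepG2-A16-CD81EGFP cells, 3 × 10^3 per well, 1536-well, plated on prespotted compound at 10 μM final, parasite-free screening media added to match infected plates; puromycin 10 μM positive, DMSO 0.5% negative; run in parallel with 48 h PbLuc assay at 37 °C, 5% CO2; viability by CellTiter-Glo luminescence, normalized to controls.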

For O=C(NC[C@H]1COCc2nc3cc(F)ccc3n21)c1cccnc1, which cytotoxicity at 10 µM is on record?
The cytotoxicity at 10 µM was -1.23%.

With CN1CCC(N2CCC[C@H]2c2nc(-c3cncnc3N)no2)CC1 as the compound, how does the cytotoxicity at 10 µM read?
The cytotoxicity at 10 µM was -5.33%.

For Cc1cccc2c1nc1n2[C@@H](CNC(=O)c2cncnc2)COC1, which cytotoxicity at 10 µM is on record?
Its cytotoxicity at 10 µM is 1.53%.

For Cc1nnc(NC(=O)CSCc2cc(=O)n3ccccc3n2)s1, which cytotoxicity at 10 µM is on record?
Its cytotoxicity at 10 µM is 1.5%.

For COc1cc2c(cc1OC)C(=O)C(Sc1nnc(C)o1)C2 (stereo not given), which cytotoxicity at 10 µM is on record?
The cytotoxicity at 10 µM was 0.372%.

With COc1ccccc1C(=O)N1CCC(Oc2ccc(C#N)cn2)CC1 as the compound, how does the cytotoxicity at 10 µM read?
The cytotoxicity at 10 µM was 5.54%.

Which cytotoxicity at 10 µM does the source give for Cc1cc(C)c(S(=O)(=O)Nc2c(C)nc(N3CCCC3)nc2C)cc1C here?
Its cytotoxicity at 10 µM is 3.62%.

Which cytotoxicity at 10 µM does the source give for CCOCC1C[C@@H]2OCCN(C(=O)c3ccc[nH]3)[C@H]2C1 (stereo not given in full) here?
Its cytotoxicity at 10 µM is -1.86%.

For CN1C(=O)CC2(CCN(S(=O)(=O)N(C)C)CC2)c2ccccc21, which cytotoxicity at 10 µM is on record?
The cytotoxicity at 10 µM was 0.688%.

Which cytotoxicity at 10 µM does the source give for CCC(=O)N1CCN(c2nc(C)nc3c(C)nn(C)c23)CC1 here?
Its cytotoxicity at 10 µM is 12.4%.

With CC(=O)Nc1ncc(S(=O)(=O)Nc2cccc(C)c2)s1 as the compound, how does the cytotoxicity at 10 µM read?
Its cytotoxicity at 10 µM is 7.63%.

With N#Cc1cn[nH]c1NCc1cc(Br)ccc1O as the compound, how does the cytotoxicity at 10 µM read?
Its cytotoxicity at 10 µM is -7.29%.

For O=S1(=O)NC2(CCCN(Cc3ccc(Cl)cc3)C2)COc2ccccc21 (stereo not given), which cytotoxicity at 10 µM is on record?
The cytotoxicity at 10 µM was 15.2%.

Which cytotoxicity at 10 µM does the source give for O=C1Nc2ccccc2CC12CCCN2Cc1ccccn1 (stereo not given) here?
The cytotoxicity at 10 µM was -17.1%.

For Cc1cc(NC(C)C(=O)N2CCN(c3ncccn3)CC2)ccc1F (stereo not given), which cytotoxicity at 10 µM is on record?
Its cytotoxicity at 10 µM is 7.77%.

Which cytotoxicity at 10 µM does the source give for Cc1ccc(OCC(=O)Nc2ncccc2OC(F)F)cc1 here?
Its cytotoxicity at 10 µM is 6.42%.

Which cytotoxicity at 10 µM does the source give for COCC(C)NC(=O)NCCc1cccc(OC)c1O (stereo not given) here?
The cytotoxicity at 10 µM was 7.87%.

With CCN(Cc1cnn(C)c1)S(=O)(=O)N1CCCC1c1ccco1 (stereo not given) as the compound, how does the cytotoxicity at 10 µM read?
The cytotoxicity at 10 µM was -3.55%.

For COC(=O)c1cc(C(=O)N2CCc3ccc(F)cc3C2C)ccn1 (stereo not given), which cytotoxicity at 10 µM is on record?
Its cytotoxicity at 10 µM is 10.5%.

Which cytotoxicity at 10 µM does the source give for Cc1nnc(CN(C)CC2CCCCC2)o1 here?
The cytotoxicity at 10 µM was 15.6%.

Which cytotoxicity at 10 µM does the source give for CCNC(=O)NC1CN(Cc2ccncc2Cl)C[C@@H]1OC (stereo not given in full) here?
Its cytotoxicity at 10 µM is 1.85%.

For O=C(Cn1cc(I)cn1)NCC1CCC1, which cytotoxicity at 10 µM is on record?
Its cytotoxicity at 10 µM is 14.5%.

Which cytotoxicity at 10 µM does the source give for Cc1cnc(CN2CCC(N(C)Cc3nnc(C4CC4)n3C)C2)cn1 (stereo not given) here?
Its cytotoxicity at 10 µM is -2.31%.

With c1c(CN2CCOCC2)nc2n1CCN(C1CCOCC1)C2 as the compound, how does the cytotoxicity at 10 µM read?
The cytotoxicity at 10 µM was 0.997%.

With CC(=O)Nc1ccc2nc(-c3nccn3C[C@@H]3CCCO3)ccc2c1 as the compound, how does the cytotoxicity at 10 µM read?
The cytotoxicity at 10 µM was -8.18%.

With O=C1CCC(C(=O)N2CCC(Cn3cc(C4CCCC4)nn3)CC2)=NN1 as the compound, how does the cytotoxicity at 10 µM read?
The cytotoxicity at 10 µM was 5.14%.

Which cytotoxicity at 10 µM does the source give for Cc1nc(N(C)C)ncc1C(=O)NCCCn1nccc1C1CC1 here?
The cytotoxicity at 10 µM was 9.53%.

For Cc1n[nH]c(C)c1CC(=O)N1CC[C@@](C)(O)[C@@H](Cc2ccccc2)C1, which cytotoxicity at 10 µM is on record?
The cytotoxicity at 10 µM was 5.94%.

Which cytotoxicity at 10 µM does the source give for CCOc1cccc(CN2CCCn3nc(CNS(C)(=O)=O)cc3C2)c1 here?
The cytotoxicity at 10 µM was -4.01%.

With COc1cccc2c1OCCCN(c1nc(N)nc3c1CCNC3)C2 as the compound, how does the cytotoxicity at 10 µM read?
Its cytotoxicity at 10 µM is 0.944%.

Which cytotoxicity at 10 µM does the source give for COCC(=O)N1CCCC1c1ccc(C(=O)NCCN2CCCCC2)s1 (stereo not given) here?
Its cytotoxicity at 10 µM is 4.26%.

With O=C(c1cccnc1)N1CCC(Oc2cccc(C(F)(F)F)c2)CC1 as the compound, how does the cytotoxicity at 10 µM read?
The cytotoxicity at 10 µM was 7.19%.

With Cc1nc(-c2c(-c3ccccc3)ncn2CCCN2CCOCC2)c[nH]1 as the compound, how does the cytotoxicity at 10 µM read?
Its cytotoxicity at 10 µM is -6.76%.

With Cc1cnn(CC(=O)N2CCC3(CCC(=O)N(CC(C)O)C3)CC2)c1 (stereo not given) as the compound, how does the cytotoxicity at 10 µM read?
The cytotoxicity at 10 µM was 3.05%.

For CN(Cc1ccccc1)CC(O)Cn1cnc2c(Cl)cc(Cl)cc2c1=O (stereo not given), which cytotoxicity at 10 µM is on record?
Its cytotoxicity at 10 µM is -2.34%.

For CCc1nc(CC(=O)N2CCn3c(C)nnc3C2)cs1, which cytotoxicity at 10 µM is on record?
The cytotoxicity at 10 µM was -9.57%.

With Cc1cc(C)c(CNC(=O)NCC2CCCOC2)c(=O)[nH]1 (stereo not given) as the compound, how does the cytotoxicity at 10 µM read?
The cytotoxicity at 10 µM was -8.19%.

Which cytotoxicity at 10 µM does the source give for CCn1cnnc1C1CCN(C(=O)c2cnc(C)s2)CC1 here?
The cytotoxicity at 10 µM was -8.45%.

Which cytotoxicity at 10 µM does the source give for c1cn(-c2ccc(CN3CCOC(Cn4cncn4)C3)cc2)cn1 (stereo not given) here?
The cytotoxicity at 10 µM was 1.25%.

With Cc1nn(-c2ccccc2)cc1C(=O)N1CCCC(n2ccnc2C)C1 (stereo not given) as the compound, how does the cytotoxicity at 10 µM read?
Its cytotoxicity at 10 µM is -3.11%.

With Cc1nnc([C@]23COC[C@H]2CN(Cc2cccs2)C3)o1 as the compound, how does the cytotoxicity at 10 µM read?
The cytotoxicity at 10 µM was -3.34%.

For O=C(NC1CC2(CCN(CCO)CC2)c2ccccc21)c1ccsc1 (stereo not given), which cytotoxicity at 10 µM is on record?
Its cytotoxicity at 10 µM is -14.2%.

For Cc1ccc(N2CCN(CC3CC3)C3(CCN(C(C)C)CC3)C2=O)cn1, which cytotoxicity at 10 µM is on record?
The cytotoxicity at 10 µM was 16%.

With O=C(O)c1cnc2c(Br)cccc2c1O as the compound, how does the cytotoxicity at 10 µM read?
Its cytotoxicity at 10 µM is 15.5%.

With N#Cc1ccccc1C(=O)N1C[C@@H]2CC[C@H]1CN(Cc1ccccc1)C2 as the compound, how does the cytotoxicity at 10 µM read?
The cytotoxicity at 10 µM was 1.43%.
